Test results taken from ChEMBL document CHEMBL3351896, “Small Molecule that Reverses Dexamethasone Resistance in T-cell Acute Lymphoblastic Leukemia (T-ALL)” (ACS Med Chem Lett, 2014).
Calls of active or inactive are those of the source. The calls are words filed in the database; no cut-off is given here.

Columns and labels:
CUTLL1 [1] = assay: Effect on SKP2 gene expression in human CUTLL1 cells in presence of 1 uM dexamethasone at 30 uM after 24 hrs by microarray method; assay type: functional, cell-based
In short: (§1)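 Human CUTLL1 T-ALL cells exposed for 24 h to vehicle (DMSO), dexamethasone alone (1 μM), test compound alone (30 μM), or dexamethasone 1 μM plus compound 30 μM, each in triplicate. Expression profiled by microarray. Glucocorticoid-regulated gene sets from ALL patients on glucocorticoid therapy scored by GSEA. Leading-edge genes compared between the combination and dexamethasone alone.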

CUTLL1 [2] = assay: Effect on BTG1 gene expression in human CUTLL1 cells in absence of 1 uM dexamethasone at 30 uM after 24 hrs by microarray method; assay type: functional, cell-based
In short: (§2)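 CUTLL1 T-ALL cells exposed 24 h to vehicle (DMSO), dexamethasone alone (1 μM), test agent alone (30 μM), or dexamethasone (1 μM) plus test agent (30 μM), in triplicate. Expression profiled by microarray. Leading-edge genes from GSEA were compared between the dexamethasone-plus-agent and dexamethasone-alone groups, using glucocorticoid-regulated gene sets from ALL patients on glucocorticoid therapy.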

CUTLL1 [3] = assay: Effect on E2F7 gene expression in human CUTLL1 cells in absence of 1 uM dexamethasone at 30 uM after 24 hrs by microarray method; assay type: functional, cell-based; in short: as §2
CUTLL1 [4] = assay: Effect on NXT1 gene expression in human CUTLL1 cells in absence of 1 uM dexamethasone at 30 uM after 24 hrs by microarray method; assay type: functional, cell-based; in short: as §2
CUTLL1 [5] = assay: Growth inhibition of human CUTLL1 cells at 50 uM in presence of MG262 after 48 hrs by alamar blue assay; assay type: functional, cell-based
CUTLL1 [6] = assay: Effect on FEN1 gene expression in human CUTLL1 cells in absence of 1 uM dexamethasone at 30 uM after 24 hrs by microarray method; assay type: functional, cell-based; in short: as §2
CUTLL1 [7] = assay: Effect on CDT1 gene expression in human CUTLL1 cells in absence of 1 uM dexamethasone at 30 uM after 24 hrs by microarray method; assay type: functional, cell-based; in short: as §2
CUTLL1 [8] = assay: Effect on BYSL gene expression in human CUTLL1 cells in presence of 1 uM dexamethasone at 30 uM after 24 hrs by microarray method; assay type: functional, cell-based; in short: as §2
CUTLL1 [9] = assay: Effect on POLE2 gene expression in human CUTLL1 cells in absence of 1 uM dexamethasone at 30 uM after 24 hrs by microarray method; assay type: functional, cell-based; in short: as §1
CUTLL1 [10] = assay: Increase in GR expression in human CUTLL1 cells at < 25 uM after 24 hrs by RT-qPCR method; assay type: functional, cell-based
CUTLL1 [11] = assay: Growth inhibition of human CUTLL1 cells at 50 uM in presence of staurosporine after 48 hrs by alamar blue assay; assay type: functional, cell-based
CUTLL1 [12] = assay: Effect on ZWINT gene expression in human CUTLL1 cells in presence of 1 uM dexamethasone at 30 uM after 24 hrs by microarray method; assay type: functional, cell-based; in short: as §1
CUTLL1 [13] = assay: Effect on TIPIN gene expression in human CUTLL1 cells in presence of 1 uM dexamethasone at 30 uM after 24 hrs by microarray method; assay type: functional, cell-based; in short: as §1
CUTLL1 [14] = assay: Effect on TIFA gene expression in human CUTLL1 cells in presence of 1 uM dexamethasone at 30 uM after 24 hrs by microarray method; assay type: functional, cell-based; in short: as §1
CUTLL1 [15] = assay: Effect on GGNBP2 gene expression in human CUTLL1 cells in absence of 1 uM dexamethasone at 30 uM after 24 hrs by microarray method; assay type: functional, cell-based; in short: as §2
CUTLL1 [16] = assay: Effect on NXT1 gene expression in human CUTLL1 cells in presence of 1 uM dexamethasone at 30 uM after 24 hrs by microarray method; assay type: functional, cell-based; in short: as §2
CUTLL1 [17] = assay: Effect on PAICS gene expression in human CUTLL1 cells in absence of 1 uM dexamethasone at 30 uM after 24 hrs by microarray method; assay type: functional, cell-based; in short: as §2
CUTLL1 [18] = assay: Effect on LILRB3 gene expression in human CUTLL1 cells in absence of 1 uM dexamethasone at 30 uM after 24 hrs by microarray method; assay type: functional, cell-based; in short: as §2
CUTLL1 [19] = assay: Effect on CDC45 gene expression in human CUTLL1 cells in absence of 1 uM dexamethasone at 30 uM after 24 hrs by microarray method; assay type: functional, cell-based; in short: as §2
CUTLL1 [20] = assay: Effect on USP1 gene expression in human CUTLL1 cells in presence of 1 uM dexamethasone at 30 uM after 24 hrs by microarray method; assay type: functional, cell-based; in short: as §1
CUTLL1 [21] = assay: Effect on ATAD2 gene expression in human CUTLL1 cells in presence of 1 uM dexamethasone at 30 uM after 24 hrs by microarray method; assay type: functional, cell-based; in short: as §2
CUTLL1 [22] = assay: Effect on CDC25A gene expression in human CUTLL1 cells in presence of 1 uM dexamethasone at 30 uM after 24 hrs by microarray method; assay type: functional, cell-based; in short: as §2
CUTLL1 [23] = assay: Increase in GR expression in human CUTLL1 cells at 25 to 50 uM in presence of 1 uM dexamethasone and 1 uM […] and glucocorticoid receptor antagonist RU486 after 24 hrs by RT-qPCR method; assay type: functional, cell-based
In short: (§3)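 CUTLL1 cells exposed to compound (25 or 50 μM) alone, with 1 μM dexamethasone, or with dexamethasone plus 1 μM RU486, for 6 or 24 h. GR measured as protein by Western blot and as transcript by RT-qPCR.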

CUTLL1 [24] = assay: Effect on BRCA1 gene expression in human CUTLL1 cells in presence of 1 uM dexamethasone at 30 uM after 24 hrs by microarray method; assay type: functional, cell-based; in short: as §2
CUTLL1 [25] = assay: Effect on HELLS gene expression in human CUTLL1 cells in absence of 1 uM dexamethasone at 30 uM after 24 hrs by microarray method; assay type: functional, cell-based; in short: as §2
CUTLL1 [26] = assay: Effect on MCM10 gene expression in human CUTLL1 cells in absence of 1 uM dexamethasone at 30 uM after 24 hrs by microarray method; assay type: functional, cell-based; in short: as §2
CUTLL1 [27] = assay: Effect on NHP2 gene expression in human CUTLL1 cells in presence of 1 uM dexamethasone at 30 uM after 24 hrs by microarray method; assay type: functional, cell-based; in short: as §2
CUTLL1 [28] = assay: Increase in GR expression in human CUTLL1 cells at 50 uM after 6 hrs by Western blotting method; assay type: functional, cell-based; in short: as §3
CUTLL1 [29] = assay: Effect on APITD1 gene expression in human CUTLL1 cells in presence of 1 uM dexamethasone at 30 uM after 24 hrs by microarray method; assay type: functional, cell-based; in short: as §2
CUTLL1 [30] = assay: Effect on DDIT4 gene expression in human CUTLL1 cells in presence of 1 uM dexamethasone at 30 uM after 24 hrs by microarray method; assay type: functional, cell-based; in short: as §2
CUTLL1 [31] = assay: Effect on RPS14 gene expression in human CUTLL1 cells in absence of 1 uM dexamethasone at 30 uM after 24 hrs by microarray method; assay type: functional, cell-based; in short: as §1
[32] = target: Gamma-secretase (Homo sapiens) (UniProt Q96BI3+Q9NZ42+Q8WW43+P49768+Q92542+P49810); assay: Inhibition of gamma secretase in human CUTLL1 cells assessed as effect on NOTCH cleavage level at 25 uM after 24 hrs by Western blotting; assay type: cell-based
In short: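 Western blot of intracellular NOTCH (ICN) in CUTLL1 cells after 24 h exposure to compound alone or with 1 μM dexamethasone. The γ-secretase inhibitor Compound E (100 nM) plus dexamethasone was the reference treatment.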

CUTLL1 [33] = assay: Growth inhibition of human CUTLL1 cells at 50 uM in presence of camptothecin after 48 hrs by alamar blue assay; assay type: functional, cell-based

With `Nc1ncc(-c2ccncc2)c(C2CC2)n1` the Activity (CUTLL1 [1]) was “Active”, the Activity (CUTLL1 [2]) was “inactive” and the Activity (CUTLL1 [3]) was “inactive”. The Activity (CUTLL1 [4]) was “inactive”, the “growth inhibition (GI)” value (CUTLL1 [5]) was “inactive” and the Activity (CUTLL1 [6]) was “inactive”. For the same molecule, the Activity (CUTLL1 [7]) was “inactive”, the Activity (CUTLL1 [8]) was “Active” and the Activity (CUTLL1 [9]) was “inactive”. For the same molecule, the Activity (CUTLL1 [10]) was “inactive”, the “growth inhibition (GI)” value (CUTLL1 [11]) was “inactive” and the Activity (CUTLL1 [12]) was “Active”. For the same molecule, the Activity (CUTLL1 [13]) was “Active”, the Activity (CUTLL1 [14]) was “Active” and the Activity (CUTLL1 [15]) was “inactive”. The Activity (CUTLL1 [16]) was “Active”, the Activity (CUTLL1 [17]) was “inactive” and the Activity (CUTLL1 [18]) was “inactive”. For the same molecule, the Activity (CUTLL1 [19]) was “inactive”, the Activity (CUTLL1 [20]) was “Active” and the Activity (CUTLL1 [21]) was “Active”. For the same molecule, the Activity (CUTLL1 [22]) was “Active”, the Activity (CUTLL1 [23]) was “inactive” and the Activity (CUTLL1 [24]) was “Active”. For the same molecule, the Activity (CUTLL1 [25]) was “inactive”, the Activity (CUTLL1 [26]) was “inactive” and the Activity (CUTLL1 [27]) was “Active”. The Activity (CUTLL1 [28]) was “Active”, the Activity (CUTLL1 [29]) was “Active” and the Activity (CUTLL1 [30]) was “Active”. For the same molecule, the Activity (CUTLL1 [31]) was “inactive”, the inhibition [32] was “inactive” and the “growth inhibition (GI)” value (CUTLL1 [33]) was “inactive”.
